Here are results for 8 compounds from article PMC8435006 (ACS infectious diseases, 2021).

Experiment [1] concerns the target CphA. Conditions: read-out: Ki against CphA; captopril isomers; ref Table S1; cited from earlier work.
The target in experiment [2] is L1 (B3 MBL) (Stenotrophomonas maltophilia, UniProt P52700). The experiment is described as follows: Ki by imipenem hydrolysis, purified recombinant L1. It counts as biochemical. Conditions: read-out: Ki against L1; MMTZs; imipenem substrate, 30 °C, pH 7.5, 20 μM ZnSO4. The method, boiled down: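 Steady-state imipenem hydrolysis by purified L1 (2 nM final) at 30 °C, followed as the absorbance decrease at 300 nm (Δε300 = −9000 M−1cm−1). Buffer was 10 mM HEPES pH 7.5, 200 mM NaCl, 50 mg/L BSA and 20 μM ZnSO4. Inhibitor came from a DMSO stock diluted into buffer, and enzyme was added last. Rates from slopes were fitted to a competitive inhibition model for Ki.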

In experiment [3] the test system is E. coli DH10B expressing L1. As to the kind of experiment: Imipenem MIC potentiation, broth microdilution, L1 producer. It counts as cell-based. On the technique in general: In broth dilution the organism is exposed to a series of concentrations in liquid medium.
The target of experiment [4] is NDM-1 (B1 MBL). Conditions: read-out: Ki against NDM-1; MMTZs; same protocol; ref 6 (Rossi et al); cited from earlier work.
The target of experiment [5] is VIM-2 (B1 MBL). Conditions: read-out: Ki against VIM-2; MMTZs; same protocol; ref 6 (Rossi et al); cited from earlier work.
Experiment [6] has as its target IMP-1 (B1 MBL). As to conditions: read-out: Ki against IMP-1; MMTZs; same protocol; ref 6 (Rossi et al); cited from earlier work.
The target of experiment [7] is Sfh-I (B2 MBL) (Serratia fonticola, UniProt Q9RMI1). As to the kind of experiment: Ki by imipenem hydrolysis, purified recombinant Sfh-I. It counts as biochemical. Conditions: ratio of Ki values. The gist of the method: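 Sfh-I (2 nM final) hydrolysing imipenem at 30 °C, monitored at 300 nm under steady-state conditions in 10 mM HEPES pH 7.5, 200 mM NaCl, 50 mg/L BSA, with no added zinc. Reactions were started by adding enzyme to the substrate plus inhibitor (DMSO stock diluted in buffer). Ki came from competitive-model fits of the rates, and the fold value is the ratio of Ki values.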

Experiment [8] deals with E. coli DH10B expressing NDM-1. As to the kind of experiment: Imipenem MIC potentiation, broth microdilution, NDM-1 producer. It counts as cell-based. As to conditions: 100 μg/mL MMTZ; E. coli DH10B producing NDM-1.
The subject of experiment [9] is E. coli DH10B expressing Sfh-I. As to the kind of experiment: Imipenem MIC potentiation, broth microdilution, Sfh-I producer. As to conditions: 100 μg/mL MMTZ; E. coli DH10B producing Sfh-I. The format is cell-based.
Setting [10] is: 50 μg/mL inhibitor, L1-expressing E. coli DH10B.
Where [11] appears, read: 100 μg/mL MMTZ, E. coli DH10B producing L1.

Sequence of L1 (B3 MBL) (P52700 34-290): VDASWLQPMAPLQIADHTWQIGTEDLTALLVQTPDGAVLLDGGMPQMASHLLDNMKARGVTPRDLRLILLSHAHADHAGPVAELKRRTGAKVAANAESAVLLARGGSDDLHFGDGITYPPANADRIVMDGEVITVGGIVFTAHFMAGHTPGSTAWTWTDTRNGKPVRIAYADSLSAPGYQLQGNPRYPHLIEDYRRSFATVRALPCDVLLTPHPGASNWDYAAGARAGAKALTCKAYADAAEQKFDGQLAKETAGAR

Take `C[C@H](CS)C(=O)N1CCC[C@H]1C(=O)O` [L-captopril]: the Ki in [1] is 950 µM.

Regarding `C[C@H](CS)C(=O)N1CCC[C@@H]1C(=O)O` [D-captopril], in experiment [1], the Ki was 72 µM.

Consider `CCOC(=O)[C@@]1(CS)N[C@H](C(=O)O)C(C)(C)S1` [L-syn-1b], for which the inhibitory constant (Ki) in experiment [2] was 28 ± 3 µM; in [4] it was 8 ± 1 µM; in experiment [5], 3.6 ± 0.4 µM; in experiment [6] it was 6 ± 0.6 µM. The “Reduction of imipenem MIC” value in experiment [3] (setting [10]) is reported as “four-fold”.

Take `CCOC(=O)[C@@]1(CS)N[C@@H](C(=O)O)C(C)(C)S1` [D-anti-1b]: the “Fold less potent against Sfh-I than L-anti-1a” value in experiment [7] was 125 – 800 fold. In addition, the Ki is 1.4 ± 0.2 µM in [2], 3.1 ± 0.3 µM in [4], 0.9 ± 0.1 µM in experiment [5] and 0.93 ± 0.08 µM in experiment [6].

Take `CCOC(=O)[C@]1(CS)N[C@H](C(=O)O)C(C)(C)S1` [L-anti-1b]: the inhibition constant (Ki) in experiment [2] was 20 ± 2 µM; in experiment [4] it was 0.44 ± 0.06 µM; in experiment [5] it was 0.75 ± 0.09 µM; in experiment [6], 0.46 ± 0.05 µM. Also, the “Reduction of imipenem MIC” value in [3] (setting [10]) is on record as “four-fold”.

For the compound `CCOC(=O)[C@]1(CS)N[C@H](C(=O)O)CS1` [L-anti-1a], the Ki is 10 ± 0.8 µM in experiment [2], 5.2 ± 0.7 µM in [4], 0.38 ± 0.05 µM in experiment [5] and 1 ± 0.2 µM in experiment [6]. Besides, the “Reduction of imipenem MIC” value in experiment [8], in experiment [9] and in experiment [3] (setting [11]) was 4 fold throughout.

For `CCOC(=O)[C@]1(CS)N[C@@H](C(=O)O)C(C)(C)S1` [D-syn-1b], the Ki was 4 ± 0.6 µM in experiment [2], 0.6 ± 0.05 µM in experiment [4], 1.9 ± 0.1 µM in experiment [5] and 2 ± 0.2 µM in experiment [6]. The “Reduction of imipenem MIC” value is on record as “least effect” in experiment [8], “least effect” in experiment [9], “four-fold” in experiment [3] (setting [10]) and “least effect” in [3] (setting [11]).

Regarding `CCOC(=O)[C@@]1(CS)N[C@@H](C(=O)O)CS1` [D-anti-1a], in experiment [7], the “Fold less potent against Sfh-I than L-anti-1a” value is 125 – 800 fold. Further, the Ki in [2] was 4 ± 0.5 µM; in [4], 2.5 ± 0.5 µM; in [5] it was 0.39 ± 0.04 µM; in [6], 1.3 ± 0.1 µM.

As usually defined, the Ki is the dissociation constant of the complex between target and ligand, obtained from inhibition or displacement.
